Measured values reported in ChEMBL document CHEMBL2412955, “Synthesis and antibacterial activities of N-substituted-glycinyl 1H-1,2,3-triazolyl oxazolidinones” (2013).
Values after ≈ are worked out from the molar mass of the structure shown.

Columns and labels:
Assay type in all cases: functional
Streptococcus pneumoniae = test: Antibacterial activity against penicillin-resistant Streptococcus pneumoniae after 18 hrs by NCCLS agar dilution method
Summary of the method: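 Agar dilution was run on Mueller-Hinton agar supplemented with 5% sheep blood, with drug dilutions from 0.12 to 64 µg/ml. Test compounds were dissolved in 80% DMSO in water. Final inoculum was 10^7 CFU/ml, incubated at 35 °C for 18 h. MIC was the lowest concentration preventing visible growth.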

Staphylococcus [1] = test: Antibacterial activity against methicillin-susceptible coagulase-negative Staphylococcus after 18 hrs by NCCLS agar dilution method
Summary of the method: (§1)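 Clinical isolates were tested by agar dilution on Mueller-Hinton agar with drug dilutions from 0.12 to 64 µg/ml. Test compounds were dissolved in 80% DMSO in water. Final inoculum was 10^7 CFU/ml, incubated at 35 °C for 18 h. MIC was the lowest concentration inhibiting visible growth.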

Staphylococcus [2] = test: Antibacterial activity against methicillin-resistant coagulase-negative Staphylococcus after 18 hrs by NCCLS agar dilution method; summary of the method: as §1
Escherichia coli = test: Antibacterial activity against Escherichia coli ATCC 25922 after 18 hrs by NCCLS agar dilution method; conditions: ATCC 25922, 18 h
Summary of the method: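 Agar dilution per NCCLS on Mueller-Hinton agar, drug dilutions 0.12–64 µg/ml. Linezolid dissolved in 40% water in ethanol, vancomycin in water, test agents in 80% DMSO in water. Inoculum 10^7 CFU/ml (final), incubated 35 °C for 18 h. MIC is the lowest concentration preventing visible growth.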

Staphylococcus aureus [3] = test: Antibacterial activity against methicillin-resistant Staphylococcus aureus after 18 hrs by NCCLS agar dilution method; summary of the method: as §1
Staphylococcus aureus [4] = test: Antibacterial activity against Staphylococcus aureus ATCC 25923 after 18 hrs by […] in presence of human plasma; conditions: ATCC 25923, Plasma
Summary of the method: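 To gauge plasma protein binding and/or plasma instability, MIC was determined in Mueller-Hinton broth containing 50% human plasma. Linezolid served as a reference agent. Ratio compares this MIC with the MIC obtained without plasma.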

Haemophilus influenzae = test: Antibacterial activity against Haemophilus influenzae ATCC 49247 after 18 hrs by NCCLS agar dilution method; conditions: ATCC 49247, 18 h
Summary of the method: (§2)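 NCCLS agar dilution on Mueller-Hinton agar with 5% sheep blood added to support growth. Drug dilutions 0.12–64 µg/ml. Test agents in 80% DMSO in water, linezolid in 40% water in ethanol. Final inoculum 10^7 CFU/ml, 18 h at 35 °C. MIC read as the lowest concentration with no visible growth.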

Enterococcus [5] = test: Antibacterial activity against vancomycin-resistant Enterococcus after 18 hrs by NCCLS agar dilution method; summary of the method: as §1
Staphylococcus aureus [6] = test: Antibacterial activity against Staphylococcus aureus ATCC 25923 after 18 hrs by NCCLS agar dilution method; conditions: ATCC 25923, 18 h
Summary of the method: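 Plain Mueller-Hinton agar, agar dilution per NCCLS, concentrations 0.12–64 µg/ml. Test agents in 80% DMSO in water, linezolid in 40% water in ethanol, vancomycin in water. Final inoculum 10^7 CFU/ml, 35 °C for 18 h. MIC = lowest concentration inhibiting visible growth.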

Staphylococcus aureus [7] = test: Antibacterial activity against methicillin-susceptible Staphylococcus aureus after 18 hrs by NCCLS agar dilution method; summary of the method: as §1
Enterococcus [8] = test: Antibacterial activity against vancomycin-susceptible Enterococcus after 18 hrs by NCCLS agar dilution method; summary of the method: as §1
Moraxella catarrhalis [9] = test: Antibacterial activity against Moraxella catarrhalis ATCC 8176 after 18 hrs by NCCLS agar dilution method; conditions: ATCC 8176, 18 h; summary of the method: as §2
Moraxella catarrhalis [10] = test: Antibacterial activity against Moraxella catarrhalis clinical isolate 125 after 18 hrs by NCCLS agar dilution method; conditions: clinical isolate 125, 18 h; summary of the method: as §2
Moraxella catarrhalis [11] = test: Antibacterial activity against Moraxella catarrhalis clinical isolate 3447 after 18 hrs by NCCLS agar dilution method; conditions: clinical isolate 3447, 18 h; summary of the method: as §2
Moraxella catarrhalis [12] = test: Antibacterial activity against Moraxella catarrhalis clinical isolate 138 after 18 hrs by NCCLS agar dilution method; conditions: clinical isolate 138, 18 h; summary of the method: as §2
Moraxella catarrhalis [13] = test: Antibacterial activity against Moraxella catarrhalis clinical isolate 2824 after 18 hrs by NCCLS agar dilution method; conditions: clinical isolate 2824, 18 h; summary of the method: as §2
Moraxella catarrhalis [14] = test: Antibacterial activity against Moraxella catarrhalis clinical isolate 112 after 18 hrs by NCCLS agar dilution method; conditions: clinical isolate 112, 18 h; summary of the method: as §2
Moraxella catarrhalis [15] = test: Antibacterial activity against Moraxella catarrhalis clinical isolate 255 after 18 hrs by NCCLS agar dilution method; conditions: clinical isolate 255, 18 h; summary of the method: as §2
Moraxella catarrhalis [16] = test: Antibacterial activity against Moraxella catarrhalis clinical isolate 1 after 18 hrs by NCCLS agar dilution method; conditions: clinical isolate 1, 18 h; summary of the method: as §2
Moraxella catarrhalis [17] = test: Antibacterial activity against Moraxella catarrhalis clinical isolate 36 after 18 hrs by NCCLS agar dilution method; conditions: clinical isolate 36, 18 h; summary of the method: as §2

Compound	MIC (Streptococcus pneumoniae) [µg/mL]	MIC (Staphylococcus [1]) [µg/mL]	MIC (Staphylococcus [2]) [µg/mL]	MIC (Escherichia coli) [µg/mL]	MIC (Staphylococcus aureus [3]) [µg/mL]	MIC (Staphylococcus aureus [4]) [µg/mL]	MIC (Haemophilus influenzae) [µg/mL]	MIC (Enterococcus [5]) [µg/mL]	MIC (Staphylococcus aureus [6]) [µg/mL]	MIC (Staphylococcus aureus [7]) [µg/mL]	MIC (Enterococcus [8]) [µg/mL]	MIC (Moraxella catarrhalis [9]) [µg/mL]	MIC (Moraxella catarrhalis [10]) [µg/mL]	MIC (Moraxella catarrhalis [11]) [µg/mL]	MIC (Moraxella catarrhalis [12]) [µg/mL]	MIC (Moraxella catarrhalis [13]) [µg/mL]	MIC (Moraxella catarrhalis [14]) [µg/mL]	MIC (Moraxella catarrhalis [15]) [µg/mL]	MIC (Moraxella catarrhalis [16]) [µg/mL]	MIC (Moraxella catarrhalis [17]) [µg/mL]
O=C(NCC(=O)N1CCN(c2ccc(N3C[C@H](Cn4ccnn4)OC3=O)cc2F)CC1)C1CCCO1 (some centres undefined)	1 (≈ 1.99 µM)	4 (≈ 7.98 µM)	4 (≈ 7.98 µM)	> 64	4 (≈ 7.98 µM)	16	32 (≈ 63.8 µM)	8 (≈ 16 µM)	8 (≈ 16 µM)	4 (≈ 7.98 µM)	4 (≈ 7.98 µM)	16 (≈ 31.9 µM)	–	–	–	–	–	–	–	–
Cc1cn(C[C@H]2CN(c3ccc(N4CCN(C(=O)CNC(=O)C5CCCO5)CC4)c(F)c3)C(=O)O2)nn1 (some centres undefined)	0.5 (≈ 0.97 µM)	16 (≈ 31 µM)	16 (≈ 31 µM)	> 64	16 (≈ 31 µM)	32	32 (≈ 62.1 µM)	16 (≈ 31 µM)	32 (≈ 62.1 µM)	16 (≈ 31 µM)	16 (≈ 31 µM)	32 (≈ 62.1 µM)	–	–	–	–	–	–	–	–
O=C(NCC(=O)N1CCN(c2ccc(N3C[C@H](Cn4ccnn4)OC3=O)cc2F)CC1)c1ccccc1	1 (≈ 1.97 µM)	0.5 (≈ 0.985 µM)	0.5 (≈ 0.985 µM)	> 64	0.5 (≈ 0.985 µM)	> 64	32 (≈ 63.1 µM)	0.5 (≈ 0.985 µM)	1 (≈ 1.97 µM)	0.5 (≈ 0.985 µM)	1 (≈ 1.97 µM)	32 (≈ 63.1 µM)	–	–	–	–	–	–	–	–
Cc1cn(C[C@H]2CN(c3ccc(N4CCN(C(=O)CNC(=O)c5cccs5)CC4)c(F)c3)C(=O)O2)nn1	0.5 (≈ 0.948 µM)	1 (≈ 1.9 µM)	1 (≈ 1.9 µM)	> 64	1 (≈ 1.9 µM)	8	16 (≈ 30.3 µM)	1 (≈ 1.9 µM)	2 (≈ 3.79 µM)	1 (≈ 1.9 µM)	1 (≈ 1.9 µM)	8 (≈ 15.2 µM)	8 (≈ 15.2 µM)	≥ 8	8 (≈ 15.2 µM)	8 (≈ 15.2 µM)	8 (≈ 15.2 µM)	8 (≈ 15.2 µM)	≥ 8	8 (≈ 15.2 µM)
O=C(NCC(=O)N1CCN(c2ccc(N3C[C@H](Cn4ccnn4)OC3=O)cc2F)CC1)c1ccco1	0.25 (≈ 0.503 µM)	1 (≈ 2.01 µM)	1 (≈ 2.01 µM)	> 64	1 (≈ 2.01 µM)	2	16 (≈ 32.2 µM)	1 (≈ 2.01 µM)	2 (≈ 4.02 µM)	1 (≈ 2.01 µM)	1 (≈ 2.01 µM)	16 (≈ 32.2 µM)	–	–	–	–	–	–	–	–
Cc1cn(C[C@H]2CN(c3ccc(N4CCN(C(=O)CNC(=O)c5ccco5)CC4)c(F)c3)C(=O)O2)nn1	0.5 (≈ 0.977 µM)	2 (≈ 3.91 µM)	2 (≈ 3.91 µM)	> 64	2 (≈ 3.91 µM)	4	4 (≈ 7.82 µM)	2 (≈ 3.91 µM)	2 (≈ 3.91 µM)	2 (≈ 3.91 µM)	2 (≈ 3.91 µM)	8 (≈ 15.6 µM)	> 8	> 8	> 8	> 8	> 8	> 8	> 8	> 8
O=C(CNS(=O)(=O)c1cccs1)N1CCN(c2ccc(N3C[C@H](Cn4ccnn4)OC3=O)cc2F)CC1	1 (≈ 1.82 µM)	2 (≈ 3.64 µM)	2 (≈ 3.64 µM)	> 64	2 (≈ 3.64 µM)	32	≥ 64	2 (≈ 3.64 µM)	4 (≈ 7.28 µM)	2 (≈ 3.64 µM)	2 (≈ 3.64 µM)	32 (≈ 58.2 µM)	–	–	–	–	–	–	–	–
Cc1cn(C[C@H]2CN(c3ccc(N4CCN(C(=O)CNS(=O)(=O)c5cccs5)CC4)c(F)c3)C(=O)O2)nn1	2 (≈ 3.55 µM)	8 (≈ 14.2 µM)	8 (≈ 14.2 µM)	> 64	8 (≈ 14.2 µM)	32	64 (≈ 114 µM)	8 (≈ 14.2 µM)	16 (≈ 28.4 µM)	8 (≈ 14.2 µM)	8 (≈ 14.2 µM)	32 (≈ 56.8 µM)	–	–	–	–	–	–	–	–
CC(=O)NC[C@H]1CN(c2ccc(N3CCOCC3)c(F)c2)C(=O)O1 [LINEZOLID]	–	0.5 (≈ 1.48 µM)	0.5 (≈ 1.48 µM)	> 64	0.5 (≈ 1.48 µM)	–	8 (≈ 23.7 µM)	0.5 (≈ 1.48 µM)	–	0.5 (≈ 1.48 µM)	0.5 (≈ 1.48 µM)	8 (≈ 23.7 µM)	8 (≈ 23.7 µM)	8 (≈ 23.7 µM)	8 (≈ 23.7 µM)	8 (≈ 23.7 µM)	8 (≈ 23.7 µM)	8 (≈ 23.7 µM)	8 (≈ 23.7 µM)	8 (≈ 23.7 µM)
